Laboratory results published in ChEMBL document CHEMBL1828502, “Quinolinyl and quinolinyl N-oxide chalcones: synthesis, antifungal and cytotoxic activities” (Eur J Med Chem, 2011).
Converted amounts (≈) assume the structure as drawn.

Assays:
HL-60 = assay: Anticancer activity against human HL60 cells after 48 hrs by MTT assay; format: functional, cell-based
How it was run: (§1)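 HL60 and Jurkat leukemia lines plated at 50,000 and 100,000 cells/well respectively and pre-incubated 24 h at 37 °C, 5% CO2. Compounds dissolved in DMSO and tested over a concentration range of […] for 48 h. Viability read by MTT reduction (4 h), formazan dissolved in acidic isopropanol, OD 590 nm. Values normalized to 0.05% DMSO control; IC50 taken graphically from dose-effect curves. Triplicate, three separate days.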

[1] = tested on: Cryptococcus gattii species complex; assay: Antifungal activity against Cryptococcus gattii by two fold serial dilution method; format: functional, Cryptococcus bacillisporus
How it was run: (§2)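 Broth microdilution MIC following CLSI M27-A2 with twofold serial dilutions; strains ATCC 18804 (C. albicans), ATCC 22019 (C. parapsilosis), ATCC 750 (C. tropicalis), ATCC 32608 (C. gattii), kept on Sabouraud dextrose agar at 4 °C. Amphotericin B and trimethoprim/sulfamethoxazole served as positive controls.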

[2] = tested on: Paracoccidioides brasiliensis; assay: Antifungal activity against Paracoccidioides brasiliensis Pb18 after 10 days by broth microdilution method in presence of 1 M osmotic stabilizer sorbitol; format: functional; details: 240 h
UACC-62 = assay: Anticancer activity against human UACC62 cells after 48 hrs by sulforhodamine B assay; format: functional, cell-based
How it was run: (§3)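 Solid tumour lines from NCI (NCI colorimetric protocol), seeded and pre-incubated 24 h at 37 °C, 5% CO2, then exposed to compounds for 48 h. Proteins fixed with trichloroacetic acid, stained with sulforhodamine B, dye dissolved in 10 mM Tris, absorbance at 515 nm compared against initial-density control wells. IC50 from dose-response curves built with 1:2 serial dilutions; duplicate, repeated at least three times.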

Candida tropicalis [3] = assay: Antifungal activity against Candida tropicalis by two fold serial dilution method; format: functional; how it was run: as §2
Candida albicans = assay: Antifungal activity against Candida albicans by two fold serial dilution method; format: functional; how it was run: as §2
Candida parapsilosis = assay: Antifungal activity against Candida parapsilosis by two fold serial dilution method; format: functional; details: Lodderomyces parapsilosis; how it was run: as §2
[4] = tested on: Paracoccidioides brasiliensis; assay: Antifungal activity against Paracoccidioides brasiliensis Pb18 by serial dilution method; format: functional
MCF7 = assay: Anticancer activity against human MCF7 cells after 48 hrs by sulforhodamine B assay; format: functional, cell-based; how it was run: as §3
[5] = tested on: Cryptococcus gattii species complex; assay: Antifungal activity against Cryptococcus gattii by two fold serial dilution method after 3 days by broth microdilution method in presence of 1 M osmotic stabilizer sorbitol; format: functional, Cryptococcus bacillisporus; details: 72 h
Candida tropicalis [6] = assay: Antifungal activity against Candida tropicalis after 2 days by broth microdilution method in presence of 1 M osmotic stabilizer sorbitol; format: functional; details: 48 h
TK-10 = assay: Anticancer activity against human TK10 cells after 48 hrs by sulforhodamine B assay; format: functional, cell-based; how it was run: as §3
Jurkat = assay: Anticancer activity against human Jurkat cells after 48 hrs by MTT assay; format: functional, cell-based; how it was run: as §1
[7] = Homo sapiens, HL-60, 48 h, read-out: IC50
[8] = Homo sapiens, Jurkat, 48 h, read-out: IC50
[9] = Homo sapiens, UACC-62, 48 h, read-out: IC50
[10] = Homo sapiens, MCF7, 48 h, read-out: IC50
[11] = Homo sapiens, TK-10, 48 h, read-out: IC50

Compound | IC50 (HL-60; [7]) | MIC [1] | MIC [2] | IC50 (UACC-62; uacc-62) | MIC (Candida tropicalis [3]) | MIC (Candida albicans) | MIC (Candida parapsilosis) | MIC [4] | IC50 (MCF7; mcf7) | MIC [5] | MIC (Candida tropicalis [6]) | IC50 (TK-10; tk-10) | IC50 (Jurkat; jurkat) | IC50 (Jurkat; [8]) | IC50 (HL-60; hl-60) | IC50 (UACC-62; [9]) | IC50 (MCF7; [10]) | IC50 (TK-10; [11])
Cc1ccc(C(=O)/C=C/c2ccc3ncccc3c2)cc1 | 8.28 µg/mL (≈ 30.3 µM) | > 500 µg/mL | 7.8 µg/mL | Not Active | > 500 µg/mL | > 500 µg/mL | > 500 µg/mL | 7.8 µg/mL (≈ 28.5 µM) | Not Active | > 31.2 µg/mL | > 31.2 µg/mL | Not Active | Not Active |  |  |  |  | 
C[n+]1cccc2cc(/C=C/C(=O)c3ccc(Cl)cc3)ccc21.[I-] | 9.9 µg/mL | 15.6 µg/mL | > 31.2 µg/mL | Not Active | 31.2 µg/mL | 500 µg/mL | > 500 µg/mL | 125 µg/mL | Not Active | 15.6 µg/mL | 31.2 µg/mL | Not Active |  | 4.9 µg/mL |  |  |  | 
O=C(/C=C/c1ccc2c(ccc[n+]2[O-])c1)c1ccc([N+](=O)[O-])cc1 |  | > 500 µg/mL |  |  | > 500 µg/mL | > 500 µg/mL | > 500 µg/mL | 500 µg/mL (≈ 1560 µM) |  |  |  |  |  |  |  |  |  | 
Cc1ccc(C(=O)/C=C/c2ccc3c(ccc[n+]3C)c2)cc1.[I-] |  | 7.8 µg/mL | > 31.2 µg/mL | Not Active | 15.6 µg/mL | 125 µg/mL | > 500 µg/mL | 62.5 µg/mL | Not Active | 15.5 µg/mL | 62.5 µg/mL | Not Active | Not Active |  | Not Active |  |  | 
O=C(/C=C/c1ccc2c(ccc[n+]2[O-])c1)c1ccccc1 | 4.9 µg/mL (≈ 17.8 µM) | 250 µg/mL (≈ 908 µM) |  | Not Active | > 500 µg/mL | > 500 µg/mL | > 500 µg/mL | 62.5 µg/mL (≈ 227 µM) | Not Active |  |  | Not Active | Not Active |  |  |  |  | 
C[n+]1cccc2cc(/C=C/C(=O)c3ccc(Br)cc3)ccc21.[I-] |  | 7.8 µg/mL | 31.2 µg/mL | Not Active | 15.6 µg/mL | 250 µg/mL | 125 µg/mL | 31.2 µg/mL | Not Active | 7.8 µg/mL | 15.6 µg/mL | Not Active |  | 7.3 µg/mL | Not Active |  |  | 
O=C(/C=C/c1ccc2ncccc2c1)c1ccc([N+](=O)[O-])cc1 |  | > 500 µg/mL |  |  | > 500 µg/mL | > 500 µg/mL | > 500 µg/mL | 500 µg/mL (≈ 1640 µM) |  |  |  |  |  |  |  |  |  | 
C[n+]1cccc2cc(/C=C/C(=O)c3ccc(F)cc3)ccc21.[I-] |  | 15.6 µg/mL | > 31.2 µg/mL | Not Active | 62.5 µg/mL | 500 µg/mL | > 500 µg/mL |  | Not Active | 62.5 µg/mL | > 31.2 µg/mL | Not Active | Not Active |  | Not Active |  |  | 
O=C(/C=C/c1ccc2c(ccc[n+]2[O-])c1)c1ccc(F)cc1 |  | 62.5 µg/mL (≈ 213 µM) | 1.9 µg/mL |  | > 500 µg/mL | > 500 µg/mL | > 500 µg/mL | 1.9 µg/mL (≈ 6.48 µM) |  | > 31.2 µg/mL | > 31.2 µg/mL |  |  | 71.9 µg/mL (≈ 245 µM) | Not Active | 2.75 µg/mL (≈ 9.38 µM) | 4.3 µg/mL (≈ 14.7 µM) | 0.19 µg/mL (≈ 0.648 µM)
COc1ccc(C(=O)/C=C/c2ccc3c(ccc[n+]3[O-])c2)cc1 | 14.8 µg/mL (≈ 48.5 µM) | > 500 µg/mL | 15.6 µg/mL |  | > 500 µg/mL | > 500 µg/mL | > 500 µg/mL | 15.6 µg/mL (≈ 51.1 µM) |  | > 31.2 µg/mL | > 31.2 µg/mL |  |  | 36.3 µg/mL (≈ 119 µM) |  | 4.3 µg/mL (≈ 14.1 µM) | 1.15 µg/mL (≈ 3.77 µM) | 5.25 µg/mL (≈ 17.2 µM)
O=C(/C=C/c1ccc2ncccc2c1)c1ccc(F)cc1 | 20.8 µg/mL (≈ 75 µM) | 500 µg/mL (≈ 1800 µM) | 7.8 µg/mL |  | > 500 µg/mL | > 500 µg/mL | > 500 µg/mL | 7.8 µg/mL (≈ 28.1 µM) |  | > 31.2 µg/mL | > 31.2 µg/mL |  |  | 26.5 µg/mL (≈ 95.6 µM) |  | 5.6 µg/mL (≈ 20.2 µM) | 6.3 µg/mL (≈ 22.7 µM) | 1 µg/mL (≈ 3.61 µM)
COc1cc([C@@H]2c3cc4c(cc3[C@@H](O[C@@H]3O[C@@H]5CO[C@@H](C)O[C@H]5[C@H](O)[C@H]3O)[C@H]3COC(=O)[C@H]23)OCO4)cc(OC)c1O [ETOPOSIDE] | 0.47 µg/mL (≈ 0.799 µM) |  |  |  |  |  |  |  |  |  |  |  |  | 2.8 µg/mL (≈ 4.76 µM) |  | 1.4 µg/mL (≈ 2.38 µM) | 0.03 µg/mL (≈ 0.051 µM) | 20.4 µg/mL (≈ 34.7 µM)
